Results on one molecule are retold here after ChEMBL document CHEMBL5030505, “Assessment of NR4A Ligands That Directly Bind and Modulate the Orphan Nuclear Receptor Nurr1” (J Med Chem, 2020).

Common to all, as to format: cell-based
Data set [1] has as its target Nuclear receptor subfamily 4 group A member 2 (Homo sapiens) (UniProt P43354). Briefly: Modulation of full length human Nurr1 expressed in PC12 cells co-transfected with RXRalpha and luciferase reporter plasmid harboring NBRE response element assessed as increase in luciferase activity at 100 uM incubated for 18 hrs by luciferase reporter gene assay. The following applies: PC-12, filed as modulator. Put shortly: (§1)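 PC12 cells were grown at 37°C and 5% CO2 in […] medium with 15% horse serum and 2.5% FBS. They were transfected with full-length Nurr1 (1 μg) plus full-length RXRα (1 μg) and 3xNBRE- or 3xNurRE-luciferase reporter (6 μg) for 18 h, then replated at 10,000 cells/well for 4 h. Ligand or vehicle (water, ethanol or DMSO) was added in quadruplicate for 18 h. Luminescence was read as fold change over vehicle. Results are mean ± s.e.m., n=4, from 2 independent experiments, analysed by one-way ANOVA against vehicle.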

Data set [2] has as its system PC-12. The experiment in a line: Cytotoxicity in rat PC-12 cells assessed as reduction in cell viability at 0.01 to 100 uM incubated for 18 hrs by Cell Titer-Glo assay. As to conditions: pc-12, 18 h, dose 0.01-100 µM. In outline:
(§2)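 Cells seeded at 1.5 million per 10-cm dish. Next day they were replated at 10,000 cells/well and rested 4 h. Ligand or vehicle (water, ethanol or DMSO, by ligand) was added in dose-response format in quadruplicate. After 18 h, viability was read by CellTiter-Glo luminescence. Data are mean ± s.e.m., generally representative of 2 independent experiments. One-way ANOVA versus vehicle.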
On the technique in general: Cellular ATP, detected with luciferase, serves as a proxy for viable cell number.

The test system of data set [3] is SK-N-BE(2). Briefly: Cytotoxicity in human SKNBE2 cells assessed as reduction in cell viability at 0.01 to 100 uM incubated for 18 hrs by Cell Titer-Glo assay. The following applies: dose 0.01-100 µM. In outline:
as §2

The target of data set [4] is Nuclear receptor subfamily 4 group A member 2 (Homo sapiens) (UniProt P43354). The experiment in a line: Modulation of full length human Nurr1 expressed in HEK293T cells co-transfected with RXRalpha and luciferase reporter plasmid harboring NurRE response element assessed as increase in luciferase activity at 100 uM incubated for 18 hrs by luciferase reporter gene assay. As to conditions: filed as modulator. In outline: (§3)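 Full-length Nurr1 plasmid, alone (2 μg) or 1 μg plus full-length RXRα (1 μg), cotransfected with 3xNBRE- or 3xNurRE-luciferase reporter (6 μg) using Lipofectamine 2000, 18 h. Cells replated at 10,000/well for 4 h. Four ligand concentrations, or vehicle (water, ethanol or DMSO), added in quadruplicate for 18 h. Luciferase read. Fold change vs vehicle, mean ± s.e.m., one-way ANOVA vs vehicle.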
On the technique in general: In a reporter assay the amount or activity of a reporter protein is the signal.

The subject of data set [5] is PC-12. Briefly: Modulation of Gal4-fused VP16 expressed in PC12 cells co-transfected with UAS repoter gene assessed as increase in luciferase activity at 0.01 to 100 uM incubated for 18 hrs by luciferase reporter gene assay. As to conditions: Human alphaherpesvirus 2, filed as modulator, dose 0.01-100 µM. Put shortly:
(§4)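 Cells in 10-cm dishes were transfected with Gal4-VP16 expression plasmid (2 μg) plus 5xUAS-luciferase reporter (2 μg) for 18 h. They were replated at 10,000 cells/well for 4 h, then given ligand or vehicle (water, ethanol or DMSO) in quadruplicate for 18 h. Luciferase was read with Britelite Plus. Fold change is versus vehicle-treated cells, with one-way ANOVA versus vehicle.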

Data set [6] addresses Nuclear receptor subfamily 4 group A member 2 (Homo sapiens) (UniProt P43354). The experiment in a line: Modulation of full length human Nurr1 expressed in HEK293T cells co-transfected with luciferase reporter plasmid harboring NurRE response element assessed as increase in luciferase activity at 100 uM incubated for 18 hrs by luciferase reporter gene assay. As to conditions: filed as modulator. In outline:
as §3

Data set [7] concerns HEK293T. Briefly: Modulation of Gal4-fused VP16 expressed in HEK293T cells co-transfected with UAS repoter gene assessed as increase in luciferase activity at 0.01 to 100 uM incubated for 18 hrs by luciferase reporter gene assay. The following applies: Human alphaherpesvirus 2, filed as modulator, dose 0.01-100 µM. In outline:
as §4

In data set [8] the target is Nuclear receptor subfamily 4 group A member 2 (Homo sapiens) (UniProt P43354). Briefly: Modulation of full length human Nurr1 expressed in SKNBE(2) cells co-transfected with luciferase reporter plasmid harboring NBRE response element assessed as increase in luciferase activity at 100 uM incubated for 18 hrs by luciferase reporter gene assay. The following applies: SKNBE2, filed as modulator. In outline:
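Transfection of SK-N-BE(2)-C cells (1:1 EMEM/F12, 10% FBS, 37°C, 5% CO2) used full-length Nurr1 alone (2 μg, no RXRα) with 3xNBRE- or 3xNurRE-luciferase reporter (6 μg) for 18 h. Cells were replated at 10,000/well for 4 h, then exposed to ligand or vehicle in quadruplicate for 18 h. Luminescence was expressed as fold over vehicle, as mean ± s.e.m. (n=4) from 2 independent experiments, one-way ANOVA against vehicle.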

Data set [9] has the same target. Briefly: Modulation of full length human Nurr1 expressed in SKNBE(2) cells co-transfected with luciferase reporter plasmid harboring NurRE response element assessed as increase in luciferase activity at 100 uM incubated for 18 hrs by luciferase reporter gene assay. The following applies: SKNBE2, filed as modulator.
Data set [10] shares this target. The experiment in a line: Modulation of full length human Nurr1 expressed in SKNBE(2) cells co-transfected with RXRalpha and luciferase reporter plasmid harboring NBRE response element assessed as increase in luciferase activity at 100 uM incubated for 18 hrs by luciferase reporter gene assay. As to conditions: SKNBE2, filed as modulator. Put shortly: (§5)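 SK-N-BE(2)-C cells were kept in 1:1 EMEM/F12 with 10% FBS at 37°C and 5% CO2. They were cotransfected with full-length Nurr1 (1 μg), full-length RXRα (1 μg) and 3xNBRE- or 3xNurRE-luc reporter (6 μg) for 18 h, replated at 10,000 cells/well for 4 h, and then treated with ligand or vehicle in quadruplicate for 18 h. The readout was luciferase luminescence as fold over vehicle, reported as mean ± s.e.m. (n=4) from 2 independent experiments, one-way ANOVA.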

For data set [11] the target is unchanged. The experiment in a line: Modulation of full length human Nurr1 expressed in PC12 cells co-transfected with luciferase reporter plasmid harboring NBRE response element assessed as increase in luciferase activity at 100 uM incubated for 18 hrs by luciferase reporter gene assay. As to conditions: PC-12, filed as modulator. Put shortly:
(§6)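 Here PC12 cells (FK-12 medium, 15% horse serum, 2.5% FBS, 37°C, 5% CO2) received full-length Nurr1 (2 μg) without RXRα, plus 3xNBRE- or 3xNurRE-luciferase reporter (6 μg), for 18 h. Cells were replated at 10,000/well for 4 h, then treated with ligand or vehicle in quadruplicate for 18 h. Luciferase luminescence was normalized to vehicle-treated cells. Results are mean ± s.e.m. (n=4) from 2 independent experiments, with one-way ANOVA against vehicle.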

Data set [12] shares this target. The experiment in a line: Modulation of full length human Nurr1 expressed in PC12 cells co-transfected with luciferase reporter plasmid harboring NurRE response element assessed as increase in luciferase activity at 100 uM incubated for 18 hrs by luciferase reporter gene assay. As to conditions: PC-12, filed as modulator. Put shortly: as §6
Data set [13] shares this target. Briefly: Modulation of full length human Nurr1 expressed in HEK293T cells co-transfected with RXRalpha and luciferase reporter plasmid harboring NBRE response element assessed as increase in luciferase activity at 100 uM incubated for 18 hrs by luciferase reporter gene assay. As to conditions: filed as modulator. In outline:
as §3

Data set [14] shares this target. The experiment in a line: Modulation of full length human Nurr1 expressed in SKNBE(2) cells co-transfected with RXRalpha and luciferase reporter plasmid harboring NurRE response element assessed as increase in luciferase activity at 100 uM incubated for 18 hrs by luciferase reporter gene assay. The following applies: SKNBE2, filed as modulator. Put shortly:
as §5

For data set [15] the target is unchanged. The experiment in a line: Modulation of full length human Nurr1 expressed in PC12 cells co-transfected with RXRalpha and luciferase reporter plasmid harboring NurRE response element assessed as increase in luciferase activity at 100 uM incubated for 18 hrs by luciferase reporter gene assay. The following applies: PC-12, filed as modulator. In outline: as §1

In data set [16] the test system is HEK-293T. Briefly: Cytotoxicity in human HEK293T cells assessed as reduction in cell viability at 0.01 to 100 uM incubated for 18 hrs by Cell Titer-Glo assay. As to conditions: dose 0.01-100 µM. Put shortly:
as §2

The target of data set [17] is Nuclear receptor subfamily 4 group A member 2 (Homo sapiens) (UniProt P43354). The experiment in a line: Modulation of full length human Nurr1 expressed in HEK293T cells co-transfected with luciferase reporter plasmid harboring NBRE response element assessed as increase in luciferase activity at 100 uM incubated for 18 hrs by luciferase reporter gene assay. As to conditions: filed as modulator. Put shortly: as §3

Calls of active or inactive are those of the source. No cut-off for these calls is given here.

Chain of Nuclear receptor subfamily 4 group A member 2 (Homo sapiens) (P43354 whole entry): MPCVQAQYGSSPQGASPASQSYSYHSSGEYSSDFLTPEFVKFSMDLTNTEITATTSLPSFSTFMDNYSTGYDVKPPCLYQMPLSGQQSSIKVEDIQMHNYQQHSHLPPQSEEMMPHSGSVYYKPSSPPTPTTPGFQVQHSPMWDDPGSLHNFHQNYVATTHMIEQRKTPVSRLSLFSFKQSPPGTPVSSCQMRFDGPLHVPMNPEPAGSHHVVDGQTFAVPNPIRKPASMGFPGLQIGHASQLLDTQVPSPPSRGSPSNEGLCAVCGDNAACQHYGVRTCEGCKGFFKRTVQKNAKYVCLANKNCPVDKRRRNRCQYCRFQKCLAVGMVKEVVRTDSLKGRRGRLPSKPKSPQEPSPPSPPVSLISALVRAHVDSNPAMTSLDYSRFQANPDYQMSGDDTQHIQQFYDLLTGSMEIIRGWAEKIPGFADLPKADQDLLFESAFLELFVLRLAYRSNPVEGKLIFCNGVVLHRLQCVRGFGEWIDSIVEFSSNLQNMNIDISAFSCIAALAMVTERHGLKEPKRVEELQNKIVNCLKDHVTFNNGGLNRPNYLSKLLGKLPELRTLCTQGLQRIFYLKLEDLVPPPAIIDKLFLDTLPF

Consider `COCCOCc1ccc(-c2cc3onc(-c4ccccc4)c3c(=O)n2C)cc1`, for which the outcome in [1], in data set [4], in data set [5], in [6], in data set [7] and in data set [8] was Active. In addition, the result in data set [9], in data set [10], in data set [11], in data set [12], in data set [13] and in data set [14] was Active. The result in data set [15] and in data set [17] was Active. The Activity entry in data set [2], in data set [3] and in data set [16] was “Non-Toxic” each time.
